Data as given in ChEMBL document CHEMBL1158834, “Cytotoxic clerodane diterpenoids from Casearia membranacea” (2005).
Values after ≈ are worked out from the molar mass of the structure shown.

Columns and labels:
Format in all cases: functional
KB = assay: Cytotoxicity against human KB cells after 3 days by methylene blue staining; settings: 72 h, read-out: ED50 (the source's name)
Outline: (§1)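 Cells grown in RPMI-1640 at 37 °C, 5% CO2, seeded at 2880 cells/well for 3 h, then given sample (prepared at 1, 10, 40 and 100 µg/mL) for 3 days at 37 °C. Fixed in 10% formaldehyde/0.9% saline, stained with 1% methylene blue in 0.01 M borate, eluted with EtOH/0.1 M HCl, A650 read. ED50 is the concentration halving absorbance versus untreated cells.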

DLD-1 = assay: Cytotoxicity against human DLD1 cells after 3 days by methylene blue staining; settings: DLD-1, 72 h, read-out: ED50 (the source's name); outline: as §1
[1] = Cytotoxicity against human medulloblastoma cells after 3 days by methylene blue staining; settings: Medulloblastoma cell, 72 h, read-out: ED50 (the source's name); outline: as §1

Row | SMILES | EC50 (KB) [mg/L] | EC50 (DLD-1) [mg/L] | EC50 [1] [mg/L]
1 | C=CC(=C)CC[C@]1(C)[C@H]2C[C@H](OC(=O)C(C)CC)C=C3[C@H](OC(C)=O)O[C@H](OC(C)=O)[C@@]32[C@H](O)C[C@@H]1C (relative stereo) | 3.6 (≈ 6.94 µM) | 1.18 (≈ 2.28 µM) | 1.93 (≈ 3.72 µM)
2 | C=CC(=C)CC[C@]1(C)[C@H]2C[C@H](OC(=O)C(C)CC)C=C3[C@H](OC(=O)CCC)O[C@H](OC(C)=O)[C@@]32[C@H](O)[C@H](OC(C)=O)[C@@H]1C (stereo partly drawn) [CASEAMEMBRIN D] | 5.57 (≈ 9.21 µM) | 1.81 (≈ 2.99 µM) | 2.42 (≈ 4 µM)
3 | C=CC(=C)CC[C@]1(C)[C@H]2C[C@H](OC(=O)C(C)CC)C=C3[C@H](OC(C)=O)O[C@H](OC(C)=O)[C@@]32[C@H](OC(=O)CCC)C[C@@H]1C (stereo partly drawn) [CASEAMEMBRIN M] | 18.4 (≈ 31.3 µM) | 14.2 (≈ 24.1 µM) | 14.4 (≈ 24.5 µM)
4 | C=CC(=C)CC[C@]1(C)[C@H]2C[C@H](OC(=O)CCC)C=C3[C@H](OC(C)=O)O[C@H](OC(C)=O)[C@@]32[C@H](O)[C@H](OC(C)=O)[C@@H]1C [CASEAMEMBRIN N] | 8.94 (≈ 15.9 µM) | 4.37 (≈ 7.77 µM) | 3.27 (≈ 5.81 µM)
5 | C=CC(=C)CC[C@]1(C)[C@H]2C[C@H](OC(=O)CC(C)C)C=C3[C@H](OC(C)=O)O[C@H](OC(C)=O)[C@@]32[C@H](O)[C@H](OC(C)=O)[C@@H]1C [CASEAMEMBRIN O] | 6.94 (≈ 12 µM) | 2.54 (≈ 4.4 µM) | 1.94 (≈ 3.36 µM)
6 | CO[C@@]12[C@H](COC(N)=O)C3=C(C(=O)C(C)=C(N)C3=O)N1C[C@@H]1N[C@@H]12 [MITOMYCIN] | 0.13 (≈ 0.389 µM) | 0.1 (≈ 0.299 µM) | 0.1 (≈ 0.299 µM)
